GSK3 alpha inh – inhibitors of human GSK-3 alpha kinase | inhibition, % at 10 µM | actives 0.1% (n = 320,000) | ADP-Glo luminescence, 60 min;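 active means more than half of replicates show inhibition above 20%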;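 further: GST-tagged GSK-3 alpha with peptide substrate and 25 µM ATP; 0% = DMSO neutral wells and 100% = GW8510 positive control wells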
CDK5 inh – blocks human CDK5/p35 kinase activity | actives 0.01% (n = 330,000) | Q00535+Q15078 | AID 488839 | Recombinant CDK5/p35, ADP-Glo luminescence, 60 min | inhibition, % at 10 µM;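 active means highest replicate inhibition of at least 50% and at least 75% of replicates reaching 50%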;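 further: plate controls were DMSO neutral control for no effect and GW8510 at 10 µM for full effect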
STK33 kinase inh – human STK33 kinase inhibition | Q9BYT3 | purified STK33, MBP phosphorylation, ADP-Glo luminescence | inhibition, % at 10 µM | actives 0.073% (n = 320,000) | AID 2661;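 active means inhibition at or above 25%, using the most active replicate where run in duplicate; inactive means inhibition below 25%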
DYRK1A inh – Dyrk1A (rat) kinase inhibition | actives 0.43% (n = 310,000) | ADP-Glo luminescence, NFATc1 peptide | Q63470 | AID 504441 | inhibition, % at 12.5 µM; in the data active means inhibition above about 50%;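 further: plate controls were vehicle with enzyme for no effect and no enzyme for full effect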
GSK3beta inhib – human GSK3beta kinase inhibition; P49841; GST-GSK3beta kinase, ADP-Glo luminescence, 60 min; stronger effect = lower value; activity score (negative = inhibition), % at 10 µM; actives 0.038% (n = 300,000); AID 2097;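 active means more than half of replicate wells score below -50%, meaning over 50% inhibition versus plate controls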;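 further: 0% = median DMSO wells and -100% = median GW8510 positive control wells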
Target sequence (P49841 whole entry, looked up): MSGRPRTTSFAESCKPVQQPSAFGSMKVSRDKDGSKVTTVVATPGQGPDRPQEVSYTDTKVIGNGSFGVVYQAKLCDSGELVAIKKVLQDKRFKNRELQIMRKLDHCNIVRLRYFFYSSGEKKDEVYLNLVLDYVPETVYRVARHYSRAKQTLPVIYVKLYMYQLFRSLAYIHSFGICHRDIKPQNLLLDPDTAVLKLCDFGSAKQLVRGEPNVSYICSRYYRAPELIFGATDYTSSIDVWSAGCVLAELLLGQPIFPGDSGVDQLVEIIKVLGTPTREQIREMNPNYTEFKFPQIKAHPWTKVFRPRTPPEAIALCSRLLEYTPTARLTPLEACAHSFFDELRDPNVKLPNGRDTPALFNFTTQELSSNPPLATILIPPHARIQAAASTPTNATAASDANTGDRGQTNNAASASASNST
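Assay system: GST-fused GSK3beta enzyme, cell-free / Medium: Tris pH 7.5 buffer with MgCl2, DTT, BSA, heparin / Also added: peptide substrate plus 25 µM ATP (final) / Compound: 10 µM single point / Timing: kinase reaction with compound 60 min at room temperature / Detection: ADP-Glo luminescence / Benchmarks: DMSO neutral wells and GW8510 at 20 µM as positive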
Dyrk1A artifact – counter-screen for Dyrk1A inhibitors: ADP-Glo luciferase artifacts | AC50, µM (titrated, usually from 12 µM), without a hit: at the top dose activity change, negative = inhibition | ADP-Glo luciferase artifact assay, no Dyrk1A, luminescence | shares compounds with DYRK1A inh | 1,300 tested, under 10 active;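 active means fitted half-maximal dose AC50 no more than ten times the top valid tested dose, with luminescence dropping as dose rises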
Numbers without * were called inactive; . = no result given. Only a selection was taken, and hits are over-represented in it overall.

SMILES | GSK3 alpha inh | CDK5 inh | STK33 kinase inh | DYRK1A inh | GSK3beta inhib | Dyrk1A artifact
CC(=O)Oc1ccc2occ(C(=O)c3ccccc3)c2c1 | 13 | . | 0 | . | 0 | .
Oc1ccc(Nc2nc(-c3ccccc3)nc3ccccc23)cc1 | -1 | 0 | 2 | 86* | 0 | 8%
Cc1ccc(-c2ccc3c(c2)S(=O)(=O)c2ccccc2C3=O)cc1 | -1 | . | -3 | . | 2 | .
COc1ccc(C=C2SC(=O)NC2=O)cc1OC | . | -1 | . | . | . | .
c1ccc2sc(NN=C3CCCCCC3)nc2c1 | 4 | 0 | 9 | 62* | 1 | 9%
O=C1NC(=S)S/C1=C/c1ccc(Oc2cnccn2)cc1 | -2 | -4 | 0 | 65* | 2 | 10%
COc1cccc(C2CC(c3ccc(C)cc3)n3nc(N)nc3N2)c1 (centres undefined) | -2 | 2 | -1 | -3 | 2 | .
O=C(NNC(=O)C1COc2ccccc2O1)c1ccccc1O (centres undefined) | . | 1 | . | -2 | . | .
O=C(Nc1cccc(Cl)c1)ON=C1c2ccccc2-c2ccccc21 | -1 | 6 | 1 | 50* | 0 | 11%
CCCn1cnc2scc(-c3ccc(OC)cc3)c2c1=O | 9 | 1 | 2 | 60* | -3 | 3%
O=C(COc1ccc(F)cc1)NCCNC(=O)COc1ccc(F)cc1 | 2 | 1 | -1 | -3 | . | .
O=C(CCCC(=O)N(CC(=O)NC1CCCCC1)c1cccc(F)c1)Nc1ccccn1 | -1 | 0 | 0 | -2 | 4 | .
O=c1cc(-c2ccccc2Cl)oc2c(NS(=O)(=O)c3ccccc3C(F)(F)F)ccc(O)c12 | 0 | 0 | 0 | 59* | -2 | 7%
CCCc1nc2c([nH]1)c(=O)n(C)c(=O)n2C | 9 | 0 | 0 | 6 | 0 | .
C[C@@H]1O[C@@H](OC[C@@H]2O[C@H](Oc3c(-c4ccc(O)cc4)oc4cc(O)cc(O)c4c3=O)[C@@H](O)[C@H](O)[C@H]2O)[C@H](O)[C@H](O)[C@H]1O | 15 | 0 | 3 | 72* | . | 7%
N#CC(C#N)=Cc1c(N2CCN(c3ccccc3)CC2)nc2ccccn2c1=O | -2 | 0 | -1 | -2 | 0 | .
O=[N+]([O-])c1ccc(O)c(/C=N/n2c(-c3ccccc3)n[nH]c2=S)c1 | 28 | 9 | 6 | 57* | -3 | 7%
Cn1c(C(=O)NCC2CCCO2)cc2c(=O)n(C)c3ccccc3c21 (centres undefined) | 0 | 1 | 2 | 55* | -3 | 10%
O=C1NC(=S)SC1=Cc1ccccc1Br | . | 1 | . | 47 | . | .
O=C(Nc1ccc(S(=O)(=O)N2CCCC2)cc1)c1ccc([N+](=O)[O-])cc1 | -1 | -1 | 0 | 16 | . | .
COc1cc(CO)cc(Br)c1OCc1cccnc1 | 1 | 0 | 0 | 51* | 2 | 9%
COc1ccccc1C1CCN(c2cc(O)ccc2[N+](=O)[O-])CC1 | 6 | 1 | 5 | 54* | -1 | 10%
Cc1cccc(OCC(=O)Nc2nc3ccc([N+](=O)[O-])cc3s2)c1 | -3 | -14 | 1 | 64* | -3 | 6%
O=C(COC(=O)/C=C/c1ccc(C(F)(F)F)cc1)NCC1CCCO1 (centres undefined) | -1 | 1 | . | -4 | 0 | .
COC(=O)C1=C(C(=O)OC)C(c2cc(Br)ccc2O)c2sc(=O)[nH]c2S1 (centres undefined) | 22 | 2 | 0 | 63* | . | 9%
SMILES | GSK3 alpha inh | CDK5 inh | STK33 kinase inh | DYRK1A inh | GSK3beta inhib | Dyrk1A artifact
N=C1/C(=C\c2ccc(-c3cccc(C(=O)O)c3)o2)C(=O)N=C2SC=C(c3ccccc3)N12 | 2 | 0 | 3 | 61* | 0 | 8%
COC(=O)C1=C(C)N(Cc2ccccc2)C(=NCc2cccc(C(F)(F)F)c2)N[C@H]1c1cccc(C(F)(F)F)c1 | 3 | 1 | 4 | -6 | . | .
NC1=NC(=O)/C(=C/c2cccs2)S1 | 2 | 1 | 1 | 53* | 1 | 11%
COc1ccccc1C(=O)Nc1cc(Cl)ccc1O | 0 | 1 | 0 | 4 | 2 | .
CC(C)c1cc(N=NC(N)=O)cc(C(C)C)c1O | 1 | 0 | 0 | -28 | -1 | .
O=C(CN1CCN(c2ccc(F)cc2)CC1)c1ccc(O)cc1O | -2 | 1 | 0 | 0 | -1 | .
CCN(CC)c1nc2c(c(=O)[nH]c(=O)n2C)n1CCOc1ccccc1 | 1 | -1 | 0 | 14 | 2 | .
O=C(N/N=C/c1ccc(O)c(O)c1)N/N=C/c1ccc(O)c(O)c1 | 54* | 5 | 24 | 80* | -40 | 7%
Cc1ccc(C2C3=C(CC(C)(C)CC3=O)Nc3[nH]c(=S)[nH]c(=O)c32)cc1 (centres undefined) | . | 2 | -1 | -5 | -2 | .
COc1ccc(C2=Nn3c(nnc3-c3ccco3)SC2)cc1 | 16 | 2 | 0 | 38 | -2 | .
COc1ccc(OCC(=O)Nc2ccc(Cl)cc2)cc1 | -2 | 2 | 0 | 0 | 0 | .
Cc1noc(C)c1NC(=O)N(C)C[C@H]1Oc2ccc(NC(=O)CCN3CCOCC3)cc2C(=O)N([C@H](C)CO)C[C@@H]1C | -2 | 0 | 0 | -9 | . | .
CN(C(=O)N1CCN(S(=O)(=O)c2ccccc2)CC1)c1ccccc1 | 0 | -2 | 1 | -4 | 5 | .
CCc1ccc(N(CC(=O)Nc2ccccc2C(=O)N2CCOCC2)S(C)(=O)=O)cc1 | -3 | 0 | -2 | -2 | -1 | .
Cn1c(O)c(C2=c3ccccc3=NC2=O)[nH]c1=S | -1 | 3 | -2 | -5 | -5 | .
CC(Nc1nc(-c2cccnc2)nc2ccccc12)c1ccc(F)cc1 (centres undefined) | 3 | -1 | -1 | 62* | 1 | 10%
O=C(O)CSc1ncnc2scc(-c3ccccc3)c12 | 8 | 5 | 7 | 73* | 1 | 11%
COc1ccc(/C=c2\s/c(=C\C(=O)C(C)(C)C)[nH]c2=O)cc1O | 63* | 2 | 8 | 64* | -46 | 9%
CC1=C(C(=O)OCc2ccc3c(c2)OCO3)C(c2ccc(F)cc2)NC(=O)N1 (centres undefined) | 51* | 4 | 7 | 70* | -22 | 8%
Cc1ccsc1/C=N/Nc1ncnc2nc[nH]c12 | 46 | 43 | 9 | 54* | -26 | 2%
COC(=O)c1[nH]c2cc(OC)ccc2c1N | . | 2 | 2 | 75* | 1 | 10%
O=c1cc[nH]c2c1ccc1cccnc12 | . | -4 | 1 | 81* | -12 | 10%
CC(=O)n1cc(/C=N/NC(=O)c2sc(C)nc2C)c2ccccc21 | 8 | . | 0 | 2 | -2 | .
CN(C)S(=O)(=O)c1ccc(C(=O)NC2CCCc3ccccc32)cc1 (centres undefined) | -5 | 2 | -1 | . | 1 | .
Oc1ccc(-c2nc3ncccn3c2Nc2ccc3c(c2)OCO3)cc1 | 53* | 2 | 2 | 60* | -1 | 8%
NC(=O)C1CCN(C2=C(Cl)C(=O)c3ccccc3C2=O)CC1 | 0 | 1 | 1 | 0 | 1 | .
c1ccc(-c2nnc(CSc3ccc4c(c3)OCCO4)o2)cc1 | 1 | 1 | 1 | 54* | 1 | 14%
O=[N+]([O-])c1ccc(N2CCN(CCOCCO)CC2)c([N+](=O)[O-])c1 | -1 | 1 | 1 | -3 | 3 | .
